Source: ChEMBL document CHEMBL1152800, “Aza-analogue dibenzepinone scaffolds as p38 mitogen-activated protein kinase inhibitors: design, synthesis, and biological data of inhibitors with improved physicochemical properties” (J Med Chem, 2009)
Values after ≈ are worked out from the molar mass of the structure shown.

How the values were obtained:
[1] = target: Mitogen-activated protein kinase 14 (Homo sapiens, UniProt Q16539); experiment: Inhibition of p38alpha MAPK by cell-free enzyme immunosorbent assay
[2] = Aqueous solubility in HCl/H2O at pH 1; format: physicochemical
[3] = Lipophilicity, CHI in methanol by fast-gradient HPLC; format: physicochemical
In short: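 Chromatographic hydrophobicity index measured by fast-gradient reversed-phase HPLC with methanol as organic modifier. The index is calculated from the compound's retention time. It approximates the volume percentage of methanol needed for equal distribution of the compound between mobile and stationary phases.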

Chain of Mitogen-activated protein kinase 14 (Q16539 whole entry): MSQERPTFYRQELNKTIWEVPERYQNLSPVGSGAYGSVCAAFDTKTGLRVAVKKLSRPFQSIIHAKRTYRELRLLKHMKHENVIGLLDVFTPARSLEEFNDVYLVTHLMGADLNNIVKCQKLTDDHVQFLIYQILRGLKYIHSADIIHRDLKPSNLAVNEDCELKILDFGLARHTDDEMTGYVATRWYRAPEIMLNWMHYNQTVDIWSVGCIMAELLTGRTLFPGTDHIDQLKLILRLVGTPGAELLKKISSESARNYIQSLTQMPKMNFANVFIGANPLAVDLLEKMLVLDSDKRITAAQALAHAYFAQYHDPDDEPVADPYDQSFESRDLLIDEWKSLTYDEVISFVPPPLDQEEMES

IC50 [1] [nM] | solubility [2] [µg/mL] | CHI [3] [%] | Structure (SMILES)
40 |  |  | Nc1cc(F)ccc1Nc1ccc2c(c1)OCc1ccccc1C2=O
 | < 10 | 82.6 | Nc1ccccc1Nc1ccc2c(c1)CCc1ccccc1C2=O
 |  | 75.2 | Nc1ccccc1Nc1ccc2c(c1)OCc1ccccc1C2=O
130 |  | 82.8 | Nc1cc(F)ccc1Nc1ccc2c(c1)CCc1ccccc1C2=O
1950 |  | 71.4 | Nc1ccccc1Nc1ccc2c(=O)c3cnccc3ccc2c1
440 |  | 65.8 | Nc1ccccc1Nc1ccc2c(c1)CCc1cccnc1C2=O
1080 |  | 73.4 | Nc1ccccc1Nc1ccc2c(=O)c3cccnc3ccc2c1
330 |  | 82.9 | O=c1c2ccc(Nc3ccc(F)cc3F)cc2ccc2ncccc12
310 | 1200 (≈ 3800 µM) | 73.9 | Nc1ccccc1Nc1ccc2c(c1)CCc1ncccc1C2=O
2680 |  | 69 | Nc1ccccc1Nc1ccc2c(c1)OCc1ncccc1C2=O
2730 |  | 70.9 | Nc1cc(F)ccc1Nc1ccc2c(c1)OCc1ncccc1C2=O
1190 |  | 72.9 | Nc1cc(F)ccc1Nc1ccc2c(c1)CCc1ncccc1C2=O
130 | < 10 | 88.1 | O=C1c2ccccc2CCc2cc(Nc3ccc(F)cc3F)ccc21
240 | 486 (≈ 1440 µM) | 81.2 | O=C1c2ccc(Nc3ccc(F)cc3F)cc2CCc2ncccc21
2530 |  | 88.7 | O=c1c2ccccc2ccc2cc(Nc3ccc(F)cc3F)ccc12
180 |  | 83.2 | O=C1c2ccc(Nc3ccc(F)cc3F)cc2OCc2ncccc21
